Data taken from ChEMBL document CHEMBL1135904, “Toward an optimal joint recognition of the S1' subsites of endothelin converting enzyme-1 (ECE-1), angiotensin converting enzyme (ACE), and neutral endopeptidase (NEP)” (J Med Chem, 2002).

Experiments:
Neprilysin = molecular target: T1, Neprilysin (Oryctolagus cuniculus, UniProt P08049); test: Inhibition of neutral endopeptidase (NEP)
T1 sequence (P08049 whole entry): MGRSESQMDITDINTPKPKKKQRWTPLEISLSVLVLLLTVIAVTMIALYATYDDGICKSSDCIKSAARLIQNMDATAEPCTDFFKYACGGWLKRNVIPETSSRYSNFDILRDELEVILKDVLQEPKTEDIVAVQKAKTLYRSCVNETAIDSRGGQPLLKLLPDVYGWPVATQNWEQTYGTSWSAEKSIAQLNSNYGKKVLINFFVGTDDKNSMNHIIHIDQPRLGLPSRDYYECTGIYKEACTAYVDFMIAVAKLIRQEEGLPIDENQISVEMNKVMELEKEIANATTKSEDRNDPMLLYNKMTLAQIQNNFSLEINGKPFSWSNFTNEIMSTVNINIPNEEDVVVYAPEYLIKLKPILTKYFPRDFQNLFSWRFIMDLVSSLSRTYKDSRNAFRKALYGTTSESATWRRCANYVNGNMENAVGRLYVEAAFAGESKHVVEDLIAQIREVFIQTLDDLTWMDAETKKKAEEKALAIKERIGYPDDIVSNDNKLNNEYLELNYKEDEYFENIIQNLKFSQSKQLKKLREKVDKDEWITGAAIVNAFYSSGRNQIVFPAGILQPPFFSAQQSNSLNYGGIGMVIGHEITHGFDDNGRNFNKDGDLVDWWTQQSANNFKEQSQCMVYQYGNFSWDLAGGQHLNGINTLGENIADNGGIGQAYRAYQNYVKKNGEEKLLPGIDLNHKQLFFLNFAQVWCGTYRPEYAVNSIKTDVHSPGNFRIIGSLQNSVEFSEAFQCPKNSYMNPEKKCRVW
Method in brief: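 NEP purified from rabbit kidney (final 250 ng/mL) preincubated 10 min at 37 °C with or without increasing inhibitor concentrations in 50 mM Tris-HCl pH 7.4. Substrate Dansyl-Gly-(p-NO2)Phe-β-Ala (DGPA; Km 37 μM) added to 50 μM final. Reaction stopped after 1 h with DMSO. Fluorescence read at ex 340/em 530 nm.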

[1] = molecular target: T2, Endothelin-converting enzyme 1 (Homo sapiens, UniProt P42892); test: Inhibition of Endothelin-converting enzyme 1 (ECE)
T2 sequence (P42892 whole entry): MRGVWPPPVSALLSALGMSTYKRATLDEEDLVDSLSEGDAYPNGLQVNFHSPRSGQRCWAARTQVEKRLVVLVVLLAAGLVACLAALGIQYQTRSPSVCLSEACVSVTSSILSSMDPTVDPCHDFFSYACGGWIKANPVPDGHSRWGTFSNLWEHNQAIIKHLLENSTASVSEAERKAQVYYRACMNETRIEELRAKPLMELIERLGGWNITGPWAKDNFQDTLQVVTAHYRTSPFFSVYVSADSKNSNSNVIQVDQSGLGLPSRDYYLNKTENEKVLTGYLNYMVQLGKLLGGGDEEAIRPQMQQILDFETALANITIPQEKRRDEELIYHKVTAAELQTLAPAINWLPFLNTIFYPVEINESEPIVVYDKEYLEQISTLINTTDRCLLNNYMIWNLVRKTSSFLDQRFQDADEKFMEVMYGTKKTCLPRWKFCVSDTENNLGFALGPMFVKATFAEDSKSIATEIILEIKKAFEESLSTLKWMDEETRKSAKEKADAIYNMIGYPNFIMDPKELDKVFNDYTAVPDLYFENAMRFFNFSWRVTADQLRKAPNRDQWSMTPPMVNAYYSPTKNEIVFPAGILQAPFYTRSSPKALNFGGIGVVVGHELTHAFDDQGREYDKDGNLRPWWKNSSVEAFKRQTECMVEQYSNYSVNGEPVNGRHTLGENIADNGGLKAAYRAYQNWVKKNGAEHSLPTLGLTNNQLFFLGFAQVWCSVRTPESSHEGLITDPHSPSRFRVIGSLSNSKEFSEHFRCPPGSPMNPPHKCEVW

[2] = molecular target: T3, Angiotensin-converting enzyme (Rattus norvegicus, UniProt P47820); test: Inhibition of Angiotensin I converting enzyme ACE)
T3 sequence (P47820 whole entry): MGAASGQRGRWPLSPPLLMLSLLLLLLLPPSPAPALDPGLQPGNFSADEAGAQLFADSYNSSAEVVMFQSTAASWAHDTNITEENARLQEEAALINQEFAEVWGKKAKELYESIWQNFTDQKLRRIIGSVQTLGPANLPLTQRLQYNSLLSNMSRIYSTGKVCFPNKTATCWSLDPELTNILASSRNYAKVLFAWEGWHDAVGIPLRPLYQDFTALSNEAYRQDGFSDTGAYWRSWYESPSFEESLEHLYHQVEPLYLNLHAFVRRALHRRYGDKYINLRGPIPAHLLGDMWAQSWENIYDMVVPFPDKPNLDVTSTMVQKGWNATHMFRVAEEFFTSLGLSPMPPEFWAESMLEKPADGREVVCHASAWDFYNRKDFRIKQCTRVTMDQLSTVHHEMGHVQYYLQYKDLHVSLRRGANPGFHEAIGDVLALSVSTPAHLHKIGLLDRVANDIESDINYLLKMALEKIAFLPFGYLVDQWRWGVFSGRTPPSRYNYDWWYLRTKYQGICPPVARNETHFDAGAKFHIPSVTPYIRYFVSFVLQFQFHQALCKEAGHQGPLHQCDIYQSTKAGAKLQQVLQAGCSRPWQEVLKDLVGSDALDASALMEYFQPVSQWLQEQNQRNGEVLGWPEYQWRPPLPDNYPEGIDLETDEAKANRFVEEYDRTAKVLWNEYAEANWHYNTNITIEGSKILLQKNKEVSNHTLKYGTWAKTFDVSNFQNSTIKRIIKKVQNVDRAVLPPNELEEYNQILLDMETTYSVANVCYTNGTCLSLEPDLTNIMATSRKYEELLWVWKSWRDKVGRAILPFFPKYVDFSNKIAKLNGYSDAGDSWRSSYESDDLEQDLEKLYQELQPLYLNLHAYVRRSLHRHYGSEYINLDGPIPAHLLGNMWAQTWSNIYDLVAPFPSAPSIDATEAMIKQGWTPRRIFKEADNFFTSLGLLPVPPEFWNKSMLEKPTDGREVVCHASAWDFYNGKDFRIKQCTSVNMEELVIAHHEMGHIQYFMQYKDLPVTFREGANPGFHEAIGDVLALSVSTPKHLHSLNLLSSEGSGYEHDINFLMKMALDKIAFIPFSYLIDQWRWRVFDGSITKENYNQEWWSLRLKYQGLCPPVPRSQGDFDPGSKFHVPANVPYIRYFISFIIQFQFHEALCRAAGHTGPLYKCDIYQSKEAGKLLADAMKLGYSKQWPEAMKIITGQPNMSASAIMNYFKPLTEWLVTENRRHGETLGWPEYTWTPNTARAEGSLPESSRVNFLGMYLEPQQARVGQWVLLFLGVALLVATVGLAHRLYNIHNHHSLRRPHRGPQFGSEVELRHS
Method in brief: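 ACE purified from rat testis, final 0.02 pmol/100 µL, preincubated 10 min at 37 °C with or without various inhibitor concentrations in 50 mM Tris/HCl/NaCl 1% pH 7.4. Then 50 µM N-Cbz-Phe-His-Leu (Km 50 µM) added for 30 min. Stopped with 2 N NaOH and diluted with water. Released His-Leu measured fluorometrically.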

Row | Structure (SMILES) | IC50 (Neprilysin) | IC50 [1] | IC50 [2]
1 | CS(=O)(=O)N[C@@H](CCCCN)C(=O)N[C@@H](Cc1ccccc1)P(=O)(O)CC1(C(=O)N[C@@H](Cc2c[nH]c3ccccc23)C(=O)O)CCCC1 | 90 nM | – | –
2 | O=C(O)[C@H](Cc1ccc2c(c1)oc1ccccc12)NCP(=O)(O)O | 2300 nM | – | –
3 | O=C1N[C@H](C(=O)O)CCCCCCc2cccc(c2)CC1CS (stereo not given in full) | 4 nM | 620 nM | 175 nM
